In ChEMBL document CHEMBL4219124, “Alleviating CYP and hERG liabilities by structure optimization of dihydrofuran-fused tricyclic benzo[d]imidazole series - Potent, selective and orally efficacious microsomal prostaglandin E synthase-1 (mPGES-1) inhibitors: Part-2” (Bioorg Med Chem Lett, 2018):

Columns and labels:
[1] = (§1) AUC (0 to 24 hrs) in Beagle dog at 10 mg/kg, po; type: ADME, organism-based, Canis lupus familiaris; design: dose 10 mg/kg, time < 24 hr, route oral; settings: Beagle, in vivo
Summary of the method: (§2)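 Single oral dose of 10 mg/kg. Cmax and AUC0-24 taken from the oral arm. Rat: male Sprague-Dawley, dosed in 0.5% methylcellulose suspension, mean ± SD (n = 3). Guinea pig: 20% NMP + 0.5% MC suspension, mean ± SD (n = 3). Dog and cynomolgus monkey: 2.5 μL/mL Tween 80 + 0.5 (w/v) MC suspension.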

[2] = Oral bioavailability in cynomolgus monkey at 10 mg/kg; type: ADME, organism-based, Macaca fascicularis; settings: in vivo
Summary of the method: (§3)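 Plasma PK after 1 mg/kg i.v. and 10 mg/kg p.o.; %F from both routes. Rat: male Sprague-Dawley, oral 0.5% methylcellulose suspension, i.v. 20% NMP/20% ethanol/60% PEG 200, n = 3. Dog oral: Tween 80 2.5 μL/mL + 0.5% MC suspension. Monkey oral: same Tween/MC suspension; i.v. 10% NMP/10% ethanol/10% PEG/70% PEG200-water premix.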

[3] = (§4) Oral bioavailability in Beagle dog at 10 mg/kg; type: ADME, organism-based, Canis lupus familiaris; settings: Beagle, in vivo; summary of the method: as §3
[4] = Clearance in cynomolgus monkey at 1 mg/kg, iv; type: ADME, organism-based, Macaca fascicularis; settings: in vivo
Summary of the method: (§5)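 Intravenous dose of 1 mg/kg; clearance and Vz derived from the i.v. arm. Rat (male Sprague-Dawley) vehicle 20% NMP + 20% ethanol + 60% PEG 200, mean ± SD (n = 3). Dog vehicle 20% NMP + 20% EtOH + 10% PG + 50% PEG 200:water (3:2). Monkey vehicle 10% NMP + 10% ethanol + 10% PEG + 70% PEG200:water (3:2).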

[5] = Protein binding in dog plasma at 10 uM after 5 hrs by equilibrium dialysis based LC-MS/MS analysis; type: ADME, cell-free, Canis lupus familiaris; settings: read-out: PPB (converted)
Summary of the method: (§6)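 Equilibrium dialysis at 10 μM compound; result expressed as percent bound.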

[6] = Clearance in Beagle dog at 1 mg/kg, iv; type: ADME, organism-based, Canis lupus familiaris; settings: in vivo; summary of the method: as §5
[7] = Apparent volume of distribution in Sprague-Dawley rat at 1 mg/kg, iv; type: ADME, organism-based; settings: in vivo, read-out: Vz; summary of the method: as §5
[8] = AUC (0 to 24 hrs) in cynomolgus monkey at 10 mg/kg, po; type: ADME, organism-based, Macaca fascicularis; design: time < 24 hr, dose 10 mg/kg, route oral; settings: in vivo; summary of the method: as §2
Canis familiaris [9] = assay: as §1; type: ADME, organism-based, Canis lupus familiaris; design: dose 10 mg/kg, time < 24 hr, route oral; settings: in vivo, 24 h; summary of the method: as §2
Canis familiaris [10] = assay: as §4; type: ADME, organism-based, Canis lupus familiaris; settings: in vivo; summary of the method: as §3
[11] = Ratio of drug uptake in brain to plasma of Beagle dog at 10 mg/kg, po; type: ADME, organism-based, Canis lupus familiaris; settings: read-out: BPR
[12] = Protein binding in cynomolgus monkey plasma at 10 uM after 5 hrs by equilibrium dialysis based LC-MS/MS analysis; type: ADME, cell-free, Macaca fascicularis; settings: read-out: PPB (converted); summary of the method: as §6
[13] = Plasma concentration in Dunkin-Hartley guinea pig MIA-induced osteoarthritic pain model at 250 mg/kg, po measured 2 hrs post dose; type: ADME, organism-based, Cavia porcellus
Summary of the method: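 Intra-articular MIA into the right shoulder joint on day 0; oral dosing at 100, 250 or 500 mg/kg on day 3, incapacitance (forelimb weight bearing) measured. Plasma concentration sampled 2 h post dose. Means of 6–8 animals per group, single experiment.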

[14] = Ratio of drug uptake in brain to plasma of Dunkin-Hartley guinea pig LPS-induced hyperalgesia pain model at 100 mg/kg, po administered 2 hrs prior to LPS challenge measured 7 hrs post dose; type: ADME, organism-based, Cavia porcellus; settings: read-out: BPR
Summary of the method: (§7)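 Guinea pigs dosed orally at 10, 30 or 100 mg/kg 2 h before intraplantar LPS in the right hind paw; thermal hyperalgesia scored. Plasma (ng/mL) and brain (ng/g) levels taken 7 h post dose; brain/plasma ratio computed. Means of 6–9 animals per group, single experiment.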

[15] = Drug uptake in brain of Dunkin-Hartley guinea pig LPS-induced hyperalgesia pain model at 10 mg/kg, po administered 2 hrs prior to LPS challenge measured 7 hrs post dose; type: ADME, organism-based, Cavia porcellus; settings: read-out: Drug uptake
Summary of the method: (§8)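 Guinea pigs received compound orally, once daily, at 10, 30 or 100 mg/kg, 2 h before LPS was injected into the plantar surface of the right paw. Saline-injected animals served as the comparison for thermal hyperalgesia. Plasma and brain drug levels taken 7 h after dosing, mean of n = 6–9 per group, from a single experiment.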

[16] = Ratio of plasma concentration in Dunkin-Hartley guinea pig LPS-induced hyperalgesia pain model to IC50 for mPGES1 in guinea pig whole blood; type: ADME; settings: in vivo
[17] = Drug uptake in brain of Dunkin-Hartley guinea pig LPS-induced hyperalgesia pain model at 30 mg/kg, po administered 2 hrs prior to LPS challenge measured 7 hrs post dose; type: ADME, organism-based, Cavia porcellus; settings: read-out: Drug uptake; summary of the method: as §8
[18] = Plasma concentration in Dunkin-Hartley guinea pig LPS-induced hyperalgesia pain model at 10 mg/kg, po administered 2 hrs prior to LPS challenge measured 7 hrs post dose; type: ADME, organism-based, Cavia porcellus; summary of the method: as §7
Cavia porcellus [19] = assay: Analgesic activity in Dunkin-Hartley guinea pig hyperalgesia pain model assessed as inhibition of LPS-induced hyperalgesia at 10 mg/kg, po administered 2 hrs prior to LPS challenge measured after 4.5 hrs relative to control; type: functional; summary of the method: as §8
[20] = target: T1, Nuclear receptor subfamily 1 group I member 2 (Homo sapiens, UniProt O75469); assay: Activation of human PXR; type: ADME
T1 sequence (O75469 whole entry): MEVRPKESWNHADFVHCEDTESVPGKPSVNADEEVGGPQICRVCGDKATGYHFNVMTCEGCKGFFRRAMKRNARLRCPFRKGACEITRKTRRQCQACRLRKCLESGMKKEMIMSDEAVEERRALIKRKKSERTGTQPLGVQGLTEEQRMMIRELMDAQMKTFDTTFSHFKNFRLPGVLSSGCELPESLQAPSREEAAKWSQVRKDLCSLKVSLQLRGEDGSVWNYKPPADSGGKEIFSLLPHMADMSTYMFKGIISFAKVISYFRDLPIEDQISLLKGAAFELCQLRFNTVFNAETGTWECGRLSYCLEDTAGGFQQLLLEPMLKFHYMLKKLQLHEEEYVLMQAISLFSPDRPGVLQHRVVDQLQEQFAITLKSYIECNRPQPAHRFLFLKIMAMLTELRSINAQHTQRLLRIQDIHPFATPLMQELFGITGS

[21] = Plasma concentration in Dunkin-Hartley guinea pig LPS-induced hyperalgesia pain model at 30 mg/kg, po administered 2 hrs prior to LPS challenge measured 7 hrs post dose; type: ADME, organism-based, Cavia porcellus; summary of the method: as §7
Cavia porcellus [22] = assay: Analgesic activity in Dunkin-Hartley guinea pig MIA-induced osteoarthritic pain model assessed as reversal of incapacitance at 500 mg/kg, po administered on day 3 measured at 6 to 7 hrs relative to control; type: functional
Summary of the method: (§9)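 Day 0: monoiodoacetate injected into the right shoulder joint of guinea pigs; saline-injected animals as comparison. Day 3: compound given orally at 100, 250 or 500 mg/kg, and weight-bearing incapacitance on the injected forelimb measured. Plasma sampled at the PD time point, n = 6–8 per group, single experiment.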

Cavia porcellus [23] = assay: Analgesic activity in Dunkin-Hartley guinea pig hyperalgesia pain model assessed as inhibition of LPS-induced hyperalgesia at 30 mg/kg, po administered 2 hrs prior to LPS challenge measured after 4.5 hrs relative to control; type: functional; summary of the method: as §8
Cavia porcellus [24] = assay: Analgesic activity in Dunkin-Hartley guinea pig MIA-induced osteoarthritic pain model assessed as reversal of incapacitance at 100 mg/kg, po administered on day 3 measured 6 to 7 hrs post dose relative to control; type: functional; summary of the method: as §9
[25] = Ratio of plasma concentration in Dunkin-Hartley guinea pig MIA-induced osteoarthritic pain model to IC50 for mPGES1 in human whole blood; type: ADME; settings: in vivo

| AUC(0-t) at 24 h [1] | bioavailability [2] | bioavailability [3] | clearance [4] | fraction unbound at 5 h, 10 µM [5] | clearance [6] | Vd [7] | AUC(0-t) at 24 h [8] | Kp [11] | fraction unbound at 5 h, 10 µM [12] | Compound | also measured |
| --- | --- | --- | --- | --- | --- | --- | --- | --- | --- | --- | --- |
| 12900 ng·h/mL | 11% | 40% | 1.6 mL/min/kg | 0.003 | 3.5 mL/min/kg | 4.84 L/kg | 7510 ng·h/mL | – | – | Cc1cccc(Cl)c1Nc1nc2cc(C(=O)Nc3cc(C(F)(F)F)ccc3F)c3c(c2[nH]1)CC(C)(C)O3 | – |
| – | 21% | – | 8.5 mL/min/kg | 0.008 | – | 3.77 L/kg | 3670 ng·h/mL | 0.32 | 0.005 | CC1(C)Cc2c(c(C(=O)Nc3ccc(C(F)(F)F)cn3)cc3nc(Nc4c(Cl)cccc4Cl)[nH]c23)O1 | AUC (Canis familiaris [9]): 4432 ng·h/mL; F (Canis familiaris [10]): 25% |
| 8240 ng·h/mL | – | 15% | – | 0.009 | 1.61 mL/min/kg | 3.85 L/kg | – | 0.72 | 0.0052 | CC1(C)Cc2c(c(C(=O)Nc3ccc(F)c(C(F)(F)F)c3)cc3nc(Nc4c(F)cccc4Cl)[nH]c23)O1 | concentration at 2 h [13]: 1510 ng/mL; Kp at 7 h [14]: 1.06; concentration at 7 h [15]: 96 ng/g; Ratio [16]: 2; concentration at 7 h [17]: 87 ng/g; concentration at 7 h [18]: 94 ng/mL; inhibition in vivo at 10 mg/kg (Cavia porcellus [19]): 20%; EC50 [20]: 2460 nM; concentration at 7 h [21]: 145 ng/mL; Activity (Cavia porcellus [22]): 83%; inhibition in vivo at 30 mg/kg (Cavia porcellus [23]): 44%; Activity (Cavia porcellus [24]): 48%; Ratio [25]: 17 |
